From ChEMBL document CHEMBL1146686, “Phenolic thiazoles as novel orally-active neuroprotective agents” (Bioorg Med Chem Lett, 2004) come the findings set out here.

Usually IC50 stands for the point on the concentration scale where inhibition reaches its midpoint.

The species entered for this test is Rattus norvegicus. As to the kind of experiment: Compound tested to inhibit (LPO) lipid peroxidation was determined in rat brain microsomes. Type of test: functional. The essentials:
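Rat brain microsomes; lipid peroxidation induced by Fe2+. Antioxidant activity read as reduction of malondialdehyde formed from unsaturated fatty acid peroxidation.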

Molecule `Cc1cc(C(C)(C)C)c(O)c(C(C)(C)C)c1` [BUTYLATED HYDROXYTOLUENE] displayed an IC50 of 30 µM.
Under `CC1=NN(c2ccccc2)C(=O)C1` [EDARAVONE] stands 32 µM.
